# Screening data as filed in PubChem BioAssay.
# H69AR growth 86K: proliferation blockers of H69AR lung cancer cells, primary screen, cell-based, human, 86K library; H69AR lung tumor viability, ATP luminescence, 72 h; stronger effect = lower value; viability, % at 10 µM; 85,000 tested, 6% active; AID 598, 2007;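 active = viability at or below 40%; inactive = viability above 40%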;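 also: multidrug resistant small cell line overexpressing MRP-1 efflux transporter; 100% = mean luminescence of untreated control wells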
# HCT116 PTEN-null: growth suppression of PTEN-null HCT116, primary screen, cell-based, CellTiter-Glo; viability, % at 10 µM; 140,000 tested, 1.2% active; HCT116 PTEN-null viability, 60 h; stronger effect = lower value;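 active = viability at or below a set limit, 4 SD under the median of all tested compounds, cut at about 3.7% in these data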;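 also: PTEN knockout HCT116 line with beta catenin targeted HCT116 as companion control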
# HCT116 bCat-KO: primary screen for growth suppressors in beta-catenin knockout HCT116 cells (colon tumor, human); HCT116 beta-catenin knockout viability, CellTiter-Glo, 60 h; stronger effect = lower value; viability, % at 10 µM; 140,000 tested, 1.5% active; AID 818, 2007;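 active = viability at or under a set limit, the compound median less 4 SD, cut at about 6% in these data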;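 also: 0% = Hyamine 1622 control at 20 µM and 100% = untreated cell control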
# Phagocytosis inh: inhibitors of macrophage phagocytosis, primary screen, imaging, J774A.1 cells, IgG beads. J774A.1 macrophage IgG-bead phagocytosis. inhibition, % at 5 µM. 110,000 tested, 0.07% active. AID 1029, 2008;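 active = inhibition above the mean of the plate negative controls plus 5 SD, cut at about 13% in these data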;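 also: phagocytic index as fraction of beads internalized from green versus red external bead signal; plate controls were DMSO negative control for no effect and cytochalasin-D positive control for full effect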
# HUVEC prolif 384: inhibitors of HUVEC proliferation, primary screen, cell-based, 384-well; CellTiter-Glo luminescence, 72 h; stronger effect = lower value; viability, % at 10 µM (by protocol); 86,000 tested, 1.1% active; AID 648, 2007;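 active = viability at or below 30%; inactive = viability above 30%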;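 also: 100% = median luminescence of DMSO-only cell control wells on each plate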
# Fibroblast inh: antiproliferative effect on LL 47 fibroblasts – human, LL 47 cells, CellTiter-Glo luminescence, primary screen; LL 47 human lung fibroblast viability, ATP luminescence; stronger effect = lower value; viability, % at 10 µM; 85,000 tested, 1.1% active;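 active = viability at or below 50% in the single dose screen; inactive = viability above 50%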;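 also: compound exposure lasted 72 h before the ATP readout; 100% = median luminescence of untreated cell-only wells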
#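 Benchmarks: Cell-only wells, no compound | Test system: LL 47 human lung fibroblasts, passage 12 or lower | Input: 1,150 cells/well | Measured by: CellTiter-Glo luminescence measuring cellular ATP | Medium: IMEM, 15% FBS supplement | Schedule: Overnight attachment after seeding, then 72 h compound exposure at 37 °C | Doses: Compound addition at 0.1% DMSO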
# * marks the source's active call; other numbers are inactive results; x = not tested or not shown. This excerpt belongs to a sample that is enriched for hits.
SMILES,H69AR growth 86K,HCT116 PTEN-null,HCT116 bCat-KO,Phagocytosis inh,HUVEC prolif 384,Fibroblast inh
CCOc1cc(/C=C/C(=O)c2ccc(C)cc2)ccc1OCC(=O)N(C)C,x,1.7*,1.6*,-1,x,x
CCOC(=O)N1CCN(S(=O)(=O)c2ccc(C(=O)Nc3nc4c(s3)CC(C)CC4)cc2)CC1 (centres undefined),7.5*,1.2*,1.5*,0,17*,7.7*
CSc1nnc2c3ccccc3n(Cc3ccccc3)c2n1,49,52,55,8,46,72
Cn1c(=O)c2c(nc(N3CCN(Cc4ccccc4)CC3)n2CC(=O)c2ccccc2)n(C)c1=O,32*,x,x,x,92,93
CCOC(=O)CNC(=O)CSc1nc2ncc(Br)cc2[nH]1,x,106,94,1,98,112
Cc1c(/C=N/n2cnnc2)c2ccccc2n1CCOc1ccccc1,32*,101,94,0,77,x
Cc1cc(NCCCn2ccnc2)n2nc(C)c(-c3ccccc3)c2n1,41,90,84,x,72,93
O=C(COC(=O)c1ccccc1NC(=O)c1ccco1)Nc1ccc2c(c1)OCO2,38*,82,85,2,91,95
CC(C)(C)c1ccc(CN2N=Nc3ccccc3S2(=O)=O)cc1,0.7*,71,73,x,9.6*,17*
CCOC(=O)c1sc(NC(=O)Nc2ccc(Cl)cc2)nc1C,x,20,30,x,x,x
Cc1ccc(-c2nnc(-c3ccc(NC(=O)c4ccco4)cc3)o2)cc1,37*,49,25,x,74,61
CC(C)Cn1c(/C=C/c2ccco2)nc2ccccc21,x,68,67,-9,x,x
CS/C(=N\S(=O)(=O)c1cccs1)NC(=O)CSc1nc2ccccc2s1,97,91,101,2,89,102
O=C(CSc1nnc(SCc2cccc3ccccc23)s1)N/N=C/c1c[nH]c2ccccc12,x,64,77,-10,x,x
Cc1cccc(N2CCN(C(=O)c3ccncc3)CC2C)c1 (centres undefined),29*,71,82,-1,84,101
O=C(Nc1cccc2ccccc12)c1ccc(Br)o1,82,97,99,2,91,107
CCCCN(C)S(=O)(=O)c1ccc(C(=O)Nc2nnc(-c3cccs3)o2)cc1,35*,13,15,x,5.1*,66
O=C(c1nn(Cc2ccccc2)c(=O)c2ccccc12)N1CCN(C/C=C/c2ccccc2)CC1,31*,51,64,x,66,90
CCCCN(CC)S(=O)(=O)c1ccc(C(=O)Nc2nnc(-c3ccccc3Cl)o2)cc1,27*,16,16,-1,3.3*,75
COc1ccc(-n2nc(C(=O)NCc3ccco3)c3c4ccccc4n(C)c3c2=O)cc1Cl,25*,60,67,-3,63,34*
COc1ccccc1-c1c(C)nn2c(N3CCN(c4ccccc4OC)CC3)cc(C)nc12,93,36,15,0,81,106
CC(C)(C)n1nnnc1C(c1cccnc1)N(Cc1ccccc1)Cc1cccs1 (centres undefined),6.6*,50,55,4,78,87
O=C(OC1Cn2c(=O)ccc(=O)n2C1)c1ccccc1,x,99,95,0,x,x
CCOC(=O)c1ccc(Nc2nnc(C(C)(C)C)c(=O)[nH]2)cc1,2.6*,44,50,2,55,69
Cc1cccc(-c2nc(CN3CCCC(C(=O)NC4CCCC4)C3)c(C)o2)c1 (centres undefined),73,85,85,-1,86,88
SMILES,H69AR growth 86K,HCT116 PTEN-null,HCT116 bCat-KO,Phagocytosis inh,HUVEC prolif 384,Fibroblast inh
COc1cc(NC(=S)N2CCN(c3ccccn3)CC2)cc(OC)c1,x,87,86,-15,x,x
S=c1[nH]nc(Cc2sc(-c3ccccc3)nc2-c2ccccc2)o1,89,91,98,-1,76,109
FC(F)(F)c1nnc2c(Sc3ccccc3)nc3ccc(Cl)cc3n12,x,4,3.6*,x,x,x
CCOc1ccc(-c2n[nH]c(C)c2-c2ccccc2OC)c(O)c1,6.7*,25,28,1,58,85
Clc1ccc(CNc2nnnn2-c2ccccc2)c(Cl)c1,x,84,81,0,x,x
Cn1c(NC(=O)c2ccc(Br)o2)cc(=O)n(C)c1=O,x,101,98,0,x,x
CC(NC(=O)Cc1cccs1)c1ccc2c(c1)OCO2 (centres undefined),95,116,97,-2,121,102
CCOc1ccc(NC(=NCc2ccc3c(c2)OCO3)SC2CC(=O)N(c3ccccc3)C2=O)cc1 (centres undefined),35*,69,70,x,53,83
CC1CCCCN1S(=O)(=O)c1ccc(C(=O)Nc2nnc(-c3ccccc3Cl)o2)cc1 (centres undefined),52,17,23,-1,3.7*,64
CC(NC(=O)Cc1ccccc1[N+](=O)[O-])c1ccccc1 (centres undefined),x,91,91,-12,x,x
Cc1ccc2[nH]c3c(N4CCc5ccccc5C4)ncnc3c2c1,61,11,7,x,52,74
O=C(COC(=O)C(Cc1ccccc1)NC(=O)c1ccc(Cl)cc1)c1ccc(Cl)cc1 (centres undefined),x,98,91,-7,x,x
CC/C(O)=C(\C#N)c1nnc2n1CCCCC2,104,90,90,x,98,101
Cc1ccc(NNC(=O)C(O)(c2cccc(C(F)(F)F)c2)c2cccc(C(F)(F)F)c2)cc1,x,24,23,-4,x,x
CCOC(=O)C1=C(CSc2nc3ccccc3s2)NC(=O)NC1c1ccc(OC)cc1 (centres undefined),x,21,5.7*,x,x,x
CCc1ccccc1NC(=O)CSc1nc2n[nH]c(C)c2c(=N)n1-c1cccc(OC)c1,60,65,63,x,82,87
Nc1[nH]nc2c1NN(c1ccc(Cl)cc1Cl)N2,x,19,27,-4,x,x
COc1cccc(/C(O)=C/c2nc3ccc(C(=O)NCCc4ccc(Cl)cc4)cc3[nH]c2=O)c1,x,1.2*,1.5*,-5,x,x
COc1ccc2cc(C(=O)NCc3ccco3)c(=Nc3ccc(C(=O)O)cc3)oc2c1,21*,81,78,-1,79,93
OC(COC(c1ccc(Cl)cc1)c1ccc(Cl)cc1)CN1CCCC1 (centres undefined),25*,13,9,0,71,88
Fc1ccccc1CSc1nnc(-c2cnccn2)n1Cc1ccco1,74,89,93,x,98,103
CCN1CCCC1CNC(=O)c1nn(-c2ccc(C)cc2)c(=O)c2c1c1ccccc1n2C (centres undefined),48,x,x,x,25*,46*
CCOc1cc(/C=N/Nc2ncnc(Cl)c2N)ccc1O,x,99,94,-6,x,x
